This is a sample that favours compounds with a hit; in the whole collection about 4.5% have one here.
OX1R antag-1 = OX1R (human) antagonism. O43613. AID 485270. OX1R-expressing cells, FRET antagonist read-out. 1.8% of 330,000 active. inhibition, % at 6.6 µM; in the data active means inhibition mostly above about 38%, no sharp cut-off; inactive means mostly below about 40%;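 further: 0% = agonist challenge alone and 100% = reference antagonist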
OX1R antag-2 = antagonists of human orexin 1 receptor; inhibition, % at 5 µM; CHO/OX1R cells, Fluo-8 calcium fluorescence, orexin A; AID 434989; 0.43% of 330,000 active;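 active means inhibition above its plate's threshold, mean inhibition of all tested compounds on the plate plus 3 SD, cut at about 37% in these data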;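 further: 0% = orexin A challenge wells and 100% = SB-334867-A antagonist wells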
CHO parental Ca = counter-screen: ATP calcium response change in parental CHO cells. parental CHO-K1, ATP-induced calcium, Fluo-8 fluorescence. inhibition, % at 5.6 µM. 0.63% of 330,000 active;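 active means inhibition above that plate's mean sample inhibition plus 3 SD, cut at about 26% in these data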;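 further: 0% = ATP-challenged DMSO wells and 100% = DMSO wells without ATP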
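material = parental CHO cells | also added = ATP as calcium-mobilizing challenge | dosing = single point at 5.6 µM | detection = intracellular calcium via Fluo-8 no-wash fluorescent dye | read-out = % inhibition | benchmarks = low control ATP plus DMSO, high control DMSO only | repeats = one well per compound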
GPR7 antagonist = human neuropeptides B/W receptor 1 antagonism | P48145 | GPR7-expressing cells, fluorescence antagonist assay | inhibition, % at 4.4 µM | 1.1% of 290,000 active | AID 1861; in the data active means inhibition above about 16%, passing the limit was not always enough;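 further: cells stimulated with the agonist NPW; 0% = agonist with vehicle and 100% = vehicle without agonist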
Target sequence (P48145 whole entry, looked up): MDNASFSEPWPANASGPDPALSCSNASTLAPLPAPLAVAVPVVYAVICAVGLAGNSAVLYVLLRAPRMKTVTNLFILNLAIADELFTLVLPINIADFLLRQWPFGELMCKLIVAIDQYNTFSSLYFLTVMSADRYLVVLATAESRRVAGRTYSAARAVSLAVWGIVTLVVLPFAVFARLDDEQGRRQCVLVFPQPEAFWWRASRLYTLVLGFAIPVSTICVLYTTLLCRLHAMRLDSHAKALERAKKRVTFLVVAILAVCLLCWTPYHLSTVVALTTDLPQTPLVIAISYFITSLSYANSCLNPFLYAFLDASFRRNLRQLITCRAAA
TAAR1 antag = antagonists of human TAAR1; inhibition, % at 3 µM; Q96RJ0; 1.5% of 360,000 active; CHO RD-HGA16 TAAR1, Fluo-8 calcium fluorescence, antagonist;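 active means inhibition above a per-plate cutoff, the mean inhibition of test compounds on that plate plus 3 SD, cut at about 49% in these data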;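 further: 0% = DMSO plus EC80 beta-PEA response and 100% = DMSO alone without agonist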
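System: CHO RD-HGA16 cells bearing hTAAR1. Reagent: EC80 β-phenethylamine stimulus. Schedule: seeding 17-24 h prior, 75-min 37 °C, 30-min RT dye loading. Signal: Fluo-8 intracellular calcium dye fluorescence, real-time kinetic reads. Read-out: % inhibition from peak post-agonist over basal fluorescence ratio. Benchmarks: vehicle wells and EC80 agonist wells. Replicates: n of 1.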
TAAR1 agonist = agonists of human TAAR1; Q96RJ0; CHO RD-HGA16 TAAR1, Fluo-8 calcium fluorescence; vehicle wells 0%, saturating PEA agonist 100%; activation, % at 3 µM; 0.99% of 360,000 active;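 active means activation above the mean activation of all test compounds in the run plus 3 SD, cut at about 38% in these data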
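Test system: RD-HGA16 (CHO) cells co-expressing Gα16 and hTAAR1 / Benchmarks: DMSO vehicle as 0%, PEA at EC100 as 100% / Repeats: no replicates (n 1) / Measure: % activation from peak over basal fluorescence ratio, DMSO-to-PEA scaled / Timing: 17-24 h plating, Fluo-8 75 min 37 °C, 30 min RT / Technique: kinetic Fluo-8 calcium fluorescence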
GPR7 antag conf = confirmation of human GPR7 antagonists; shares compounds with GPR7 antagonist; GPR7-expressing cells, calcium fluorescence antagonist mode; inhibition, % at 4.4 µM; 52% of 2,400 active; AID 1952; in the data active means inhibition above about 24%;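 further: stimulated with the GPR7 agonist NPW; 0% = agonist plus vehicle and 100% = vehicle alone without agonist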
MCHR1 antagonist = counter-screen for GPR7 antagonists: antagonists of human MCHR1. shares compounds with GPR7 antagonist. 62% of 2,400 active. MCHR1-expressing cells, fluorescence antagonist assay. inhibition, % at 4.4 µM. AID 2148; in the data active means inhibition above about 22%;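 further: 0% = vehicle with agonist and 100% = vehicle without agonist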
* marks the source's active call; other numbers are inactive results; x = no result given.

SMILES	OX1R antag-1	OX1R antag-2	CHO parental Ca	GPR7 antagonist	TAAR1 antag	TAAR1 agonist	GPR7 antag conf	MCHR1 antagonist
Cc1ccc(C)c(CN2CCC(CNC(=O)Nc3ccc(C)c(C)c3)CC2)c1	-8	-21	-13	36*	2	2	17	25*
COc1ccc2c(c1)C(C)=CC(C)(C)N2S(=O)(=O)c1ccc(NC(C)=O)cc1	11	-12	4	24*	28	15	32*	44*
CC1(C)Cc2c(C#N)c(N)n(-c3ccccc3)c(=S)c2CO1	19	-4	-6	92*	-18	5	-3	-7
COc1cccc(NC(=O)N(C)C[C@H]2OCc3ccccc3-c3c(n(C)c4ccccc34)C(=O)N([C@H](C)CO)C[C@H]2C)c1	x	x	x	x	0	1	x	x
Cc1cccc2sc(N(CCCN(C)C)C(=O)CCc3ccccc3)nc12	9	-12	12	23*	4	13	61*	56*
CC(Sc1nnc(-c2cccs2)n1Cc1ccccc1)C(=O)NCc1ccc2c(c1)OCO2 (stereo unspecified)	19	-12	-13	26*	10	16	19	19
O=C(Cn1c(=S)[nH]c2ccccc2c1=O)NCCc1ccccc1	3	-22	-10	-4	-16	38*	x	x
COc1ccc(S(=O)(=O)N2CCN(CC(=O)c3[nH]c(C)c(C(C)=O)c3C)CC2)cc1OC	7	-32	-17	x	8	4	x	x
COC(=O)[C@]12C[C@H](CC(=O)NCc3ccc(C)o3)C(=O)N(Cc3ccccc3)C1=C[C@H](C(C)(C)C)O[C@@H]2C	x	x	x	x	-44	-2	x	x
N#Cc1c(N2CCCCC2)nc(N2CCCCC2)c2c1CCN(Cc1ccccc1)C2	10	-22	-12	46*	5	18	-13	17
CCOC(=O)c1c(CSCc2ccccc2)oc2ccc(O)c(CN(C)C)c12	3	-22	-3	40*	-2	23	40*	68*
COc1cc(SC)ccc1C(=O)OCc1nc2ccsc2c(=O)[nH]1	39	-18	-21	x	19	5	x	x
COc1ccc(S(=O)(=O)N(C)C[C@H]2Oc3ncc(Br)cc3C(=O)N([C@@H](C)CO)C[C@@H]2C)cc1	x	x	x	x	8	-1	x	x
COc1ccc(C(=O)/C=C/c2ccc(N(C)C)cc2)c(OC)c1	83*	112*	59*	32*	52*	73*	58*	81*
O=C(Nc1ccc(-c2nc3ccccc3o2)cc1)C1CCCO1 (stereo unspecified)	22	-17	-1	-6	5	4	x	x
COc1ccccc1/C=C(/C#N)C(=O)O	x	x	x	17	1	4	-24	16
Clc1ccc2c(c1)C(N1CCNCC1)Cc1ccccc1S2 (stereo unspecified)	-2	-15	-1	28*	x	x	53*	65*
S=C(Nc1ccccc1)N1CCC(Cc2ccccc2)CC1	4	-25	-11	-3	-5	0	x	x
CCC(C)(C(=O)NC1CCCC1)N(Cc1ccco1)C(=O)Cc1cccs1 (stereo unspecified)	19	-20	-16	38*	6	8	33*	23*
CCn1c(-c2ccc(N(C)C)cc2)nc2ccccc21	7	-30	-8	37*	3	11	17	26*
O=C(Nc1ccc(S(=O)(=O)N2CCCCC2)cc1)c1ccc(CN2CCOCC2)cc1	-1	12	19	60*	x	x	62*	83*
CCOc1ccc(NS(=O)(=O)c2ccc(C(=O)NCC3(N4CCCCC4)CCCCC3)cc2)cc1	2	20	7	58*	14	19	21	34*
COC(=O)COc1ccc(-c2ccccc2)cc1C=O	7	10	2	31*	6	4	17	38*
